# Data reported in ChEMBL document CHEMBL1137010, “Improved peptide prodrugs of 5-ALA for PDT: rationalization of cellular accumulation and protoporphyrin IX production by direct determination of cellular prodrug uptake and prodrug metabolization” (J Med Chem, 2009).
# Calls of active or inactive are those of the source. The calls are words filed in the database; no cut-off is given here.
# Experiments:
# [1] = Chromatographic hydrophobicity index in methanol solution under isocratic conditions at pH 6.8; assay type: physicochemical
# How it was run: (§1)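 RP-HPLC on a C18 column at 35 °C, 0.7 mL/min. Mobile phase was CH3CN or CH3OH with 50 mM aq ammonium formate (pH 6.8). […], with t0 from uracil and tR measured in duplicate. Six isocratic compositions were chosen so that −1.5 < log k < 0.6, and the index was derived from the linear log k versus organic-fraction relation.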
# [2] = Chromatographic hydrophobicity index in acetonitrile solution under isocratic conditions at pH 6.8; assay type: physicochemical; how it was run: as §1
# A549 [3] = assay: Drug uptake in human A549 cells assessed as intracellular 5-aminolaevulinic acid level per mg of protein at 0.1 mM after 4 hrs; assay type: ADME, cell-based; settings: a549, 4 h, 100 µM
# PAM212 [4] = assay: Drug uptake in mouse PAM212 cells assessed as intracellular 5-aminolaevulinic acid level per mg of protein at 1 mM after 4 hrs; assay type: ADME, cell-based; settings: pam212, 4 h, 1000 µM
# PAM212 [5] = assay: Phototoxicity against mouse PAM212 cells assessed as cell viability at 0.01 mM after 4 hrs irradiated with 2.5 J/cm2 blue light by MTT assay relative to control; assay type: functional, cell-based
# How it was run: (§2)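 PAM212 cells were seeded about 5 × 10^4/well, grown 48 h, PBS-washed and incubated 4 h with drug at 0.01, 0.1 or 1 mM. Blue light (peak 420 nm) was delivered at 2.5 J/cm², although the methods section states 1.25 J/cm². Medium was then replaced and cells kept 24 h. MTT 1 mg/mL for 3 h, DMSO, A570; survival as % of non-irradiated drug-treated controls.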
# PAM212 [6] = assay: Phototoxicity against mouse PAM212 cells assessed as cell viability at 0.1 mM after 4 hrs irradiated with 2.5 J/cm2 blue light by MTT assay relative to control; assay type: functional; settings: PAM212, light or radiation study, read-out: Activity; how it was run: as §2
# Caco-2 [7] = assay: Drug uptake in human Caco-2 cells assessed as PpIX production per mg of protein at 1 mM after 4 hrs; assay type: ADME, cell-based; settings: caco-2, 4 h, 1000 µM
# How it was run: (§3)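 Cells (PAM212; A549 in F12K; Caco-2 in EMEM, 37 °C, 5% CO2) were seeded in 100 mm dishes and grown 48 h at 37 °C. After PBS washing they were incubated 4 h at 37 °C with 0.1 or 1 mM drug, washed, lysed 15 min and scraped, then centrifuged at 1800 g for 10 min. Supernatant PpIX was read by fluorescence (410/635 nm) against a PpIX standard curve and normalized to protein by BCA.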
# Caco-2 [8] = assay: Drug uptake in human Caco-2 cells assessed as intracellular 5-aminolaevulinic acid level per mg of protein at 1 mM after 4 hrs; assay type: ADME, cell-based; settings: caco-2, 4 h, 1000 µM
# PAM212 [9] = assay: Drug uptake in mouse PAM212 cells assessed as PpIX production per mg of protein at 1 mM after 4 hrs; assay type: ADME, cell-based; settings: pam212, 4 h, 1000 µM; how it was run: as §3
# A549 [10] = assay: Drug uptake in human A549 cells assessed as PpIX production per mg of protein at 0.1 mM after 4 hrs; assay type: ADME, cell-based; settings: a549, 4 h, 100 µM; how it was run: as §3
# PAM212 [11] = assay: Drug uptake in mouse PAM212 cells assessed as intracellular 5-aminolaevulinic acid level per mg of protein at 0.1 mM after 4 hrs; assay type: ADME, cell-based; settings: pam212, 4 h, 100 µM
# PAM212 [12] = assay: Drug uptake in mouse PAM212 cells assessed as PpIX production per mg of protein at 0.1 mM after 4 hrs; assay type: ADME, cell-based; settings: pam212, 4 h, 100 µM; how it was run: as §3
# PAM212 [13] = assay: Drug uptake in mouse PAM212 cells assessed as enhanced PpIX fluorescence at 0.1 mM after 4 hrs; assay type: ADME, cell-based; settings: pam212, 4 h, 100 µM
# How it was run: (§4)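 PAM212 cells were seeded 5 × 10^4/well, grown 48 h, PBS-washed and incubated with drug at 0.01 or 0.1 mM in serum-free medium for 4 or 6 h. Untreated wells gave background and ALA wells served as reference. Well fluorescence: excitation 410 nm, emission 635 nm, scans 600–750 nm. Mean intensity (arbitrary units) after control subtraction, calibrated against rhodamine B.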
# PAM212 [14] = assay: Drug uptake in mouse PAM212 cells assessed as enhanced PpIX fluorescence at 0.01 mM after 4 hrs; assay type: ADME, cell-based; settings: pam212, 4 h, 10 µM; how it was run: as §4
# PAM212 [15] = assay: Drug uptake in mouse PAM212 cells assessed as enhanced PpIX fluorescence at 0.01 mM after 6 hrs; assay type: ADME, cell-based; settings: pam212, 6 h, 10 µM; how it was run: as §4
# PAM212 [16] = assay: Drug uptake in mouse PAM212 cells assessed as enhanced PpIX fluorescence at 0.1 mM after 6 hrs; assay type: ADME, cell-based; settings: pam212, 6 h, 100 µM; how it was run: as §4
# PAM212 [17] = assay: Cytotoxicity against mouse PAM212 cells after 24 hrs in absence of 2.5 J/cm2 blue light by MTT assay; assay type: functional, cell-based
# How it was run: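 Dark toxicity. PAM212 keratinocytes (RPMI-1640, 10% FCS) were seeded about 5 × 10^4 cells/well and grown 48 h, PBS-washed, then given drug for 4 h without irradiation. Medium was replaced and cells were kept a further 24 h. MTT 1 mg/mL for 3 h, formazan dissolved in DMSO, absorbance at 570 nm.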
SMILES,CHI [1],CHI [2],Drug uptake (A549 [3]) [µg/mg],Drug uptake (PAM212 [4]) [µg/mg],Drug uptake (Caco-2 [7]) [ng/mg],Drug uptake (Caco-2 [8]) [µg/mg],Drug uptake (PAM212 [9]) [ng/mg],Drug uptake (A549 [10]) [ng/mg],Drug uptake (PAM212 [11]) [µg/mg],Drug uptake (PAM212 [12]) [ng/mg],Drug uptake (PAM212 [13]),Drug uptake (PAM212 [14]),Drug uptake (PAM212 [15]),Drug uptake (PAM212 [16]),Activity (PAM212 [5]),viability at 100 µM (PAM212 [6]) [%],Activity (PAM212 [17])
COC(=O)CCC(=O)CNC(=O)[C@H]1CCCN1C(C)=O,27.34,18.7,,,,,,,,,,,,,,,
NCC(=O)CCC(=O)O [AMINOLEVULINIC ACID],,,0.08,3.41,603,2.66,310,39.9,0.81,108,,,,,inactive,11,
CC(=O)N[C@@H](Cc1ccccc1)C(=O)NCC(=O)CCC(=O)O[C@@H]1C[C@H](C)CCC1C(C)C (stereo partly drawn),110.53,53.22,,,,,,,,,Active,Active,,,,,
COC(=O)CCC(=O)CNC(=O)[C@H](CCSC)NC(C)=O,41.4,28.89,,13.2,,,295,,3.28,315,Active,Active,Active,Active,Active,3,inactive
COC(=O)CCC(=O)CNC(=O)[C@@H](Cc1ccccc1)NC(C)=O,52.62,37.71,,4.35,,,-2.99,,1.07,4.57,,,,,,,
COC(=O)CCC(=O)CNC(=O)[C@@H](Cc1c[nH]c2ccccc12)NC(C)=O,22.08,37.32,,,,,,,,,,,,,,,
CCOC(=O)CCC(=O)CNC(=O)[C@H](Cc1ccccc1)NC(C)=O,57.58,44.01,,,,,,,,,Active,Active,,,,,
COC(=O)CCC(=O)CNC(=O)[C@H](CCC(=O)O)NC(C)=O,35.01,23.14,,5.04,,,276,,1.2,165,Active,,,Active,,3,inactive
COC(=O)CCC(=O)CNC(=O)[C@@H](CC(C)C)NC(C)=O,50.76,33.89,,,,,,,,,,,,,,,
COC(=O)CCC(=O)CNC(=O)[C@H](CC(C)C)NC(C)=O,50.92,36.67,0.2,12.2,612,6.54,290,5.91,2.8,276,Active,Active,Active,Active,,3,inactive
COCCOC(=O)CCC(=O)CNC(=O)[C@H](Cc1ccccc1)NC(C)=O,79.03,38.26,,,,,,,,,Active,Active,,,,,
COC(=O)CCC(=O)CNC(=O)[C@H](Cc1ccc(O)cc1)NC(C)=O,40.73,34.14,,,,,,,,,,,,,,,
COC(=O)CCC(=O)CNC(=O)[C@H](CC(=O)O)NC(C)=O,24.27,19.62,,1.94,,,20.2,,0.41,19.1,,,,,,,
COC(=O)CCC(=O)CNC(=O)[C@H](Cc1cnc[nH]1)NC(C)=O,28.89,15.59,,,,,,,,,,,,,,,
COC(=O)CCC(=O)CNC(=O)[C@H](NC(C)=O)C(C)C,40.76,24.74,,,,,,,,,,,,,,,
COC(=O)CCC(=O)CNC(=O)[C@H](C)NC(C)=O,17.08,14.18,,3.93,,,12.9,,0.88,10.9,Active,Active,Active,,,3,inactive

# Continued, in another order:
CHI [1],CHI [2],Drug uptake (A549 [3]) [µg/mg],Drug uptake (PAM212 [4]) [µg/mg],Drug uptake (Caco-2 [7]) [ng/mg],Drug uptake (Caco-2 [8]) [µg/mg],Drug uptake (PAM212 [9]) [ng/mg],Drug uptake (A549 [10]) [ng/mg],Drug uptake (PAM212 [11]) [µg/mg],Drug uptake (PAM212 [12]) [ng/mg],Drug uptake (PAM212 [13]),Drug uptake (PAM212 [14]),Drug uptake (PAM212 [15]),Drug uptake (PAM212 [16]),SMILES,Activity (PAM212 [5]),viability at 100 µM (PAM212 [6]) [%],Activity (PAM212 [17])
27.47,18.69,,,,,,,,,,,,,COC(=O)CCC(=O)CNC(=O)[C@@H]1CCCN1C(C)=O,,,
97.31,56.64,1.63,18.9,480,14.8,247,10.1,4.14,284,Active,Active,,,CCCCCCOC(=O)CCC(=O)CNC(=O)[C@H](Cc1ccccc1)NC(C)=O,Active,3,
46.91,37.14,,7.1,,,22.3,,1.64,40.2,,,,,CC[C@H](C)[C@H](NC(C)=O)C(=O)NCC(=O)CCC(=O)OC,,,
17.3,17.3,,,,,,,,,,,,,COC(=O)CCC(=O)CNC(=O)[C@@H](C)NC(C)=O,,,
52.96,34.71,0.38,13.7,594,11.9,295,4.42,2.9,313,Active,Active,Active,Active,COC(=O)CCC(=O)CNC(=O)[C@H](Cc1ccccc1)NC(C)=O,Active,3,inactive
22.08,37.35,0.23,10.3,-5.9,8.35,38.9,-0.02,2.41,26.6,,,,,COC(=O)CCC(=O)CNC(=O)[C@H](Cc1c[nH]c2ccccc12)NC(C)=O,,,
36.43,14.61,,2.17,,,222,,0.5,33.9,,,,,COC(=O)CCC(=O)CNC(=O)[C@H](CO)NC(C)=O,,,
18.77,10.31,,,,,,,,,,,,,COC(=O)CCC(=O)CNC(=O)CNC(C)=O,,,
13.61,8.48,,3.06,,,20.2,,0.68,13.2,,,,,COC(=O)CCC(=O)CNC(=O)[C@H](CCCCN)NC(C)=O,,,
58.35,38.88,,,,,,,,,Active,Active,,,COCCOCCOC(=O)CCC(=O)CNC(=O)[C@H](Cc1ccccc1)NC(C)=O,,,
41.6,25.64,,,,,,,,,Active,,,,COC(=O)CCC(=O)CNC(=O)[C@@H](NC(C)=O)C(C)C,,,
